Screening data: PubChem BioAssay, several laboratories
Statin myotox sup = suppressors of statin myotoxicity in C2C12 myotubes, primary screen, cell-based, single point, plate reader; C2C12 myotubes + simvastatin, ATP luminescence, 48 h; scaled: DMSO 0, geranylgeraniol control 100; rescue of ATP level, % at 7.49 µM; 330,000 compounds, 0.78% hits; AID 602340, 2012;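 active = mean ATP rescue above about 67%, or every replicate alone reaching that limit, limit read from the data, passing the limit was not always enough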;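 also: myotubes were challenged with 10 µM simvastatin during compound exposure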
Mot1-301 SUMO = yeast Mot1-301 growth rescue at high temperature, primary screen, SUMOylation pathway inhibitor project, S. cerevisiae, ATP luminescence, 38.5C; S. cerevisiae Mot1-301 growth rescue; percent above DMSO median, 100 means doubled; growth rescue, % at 18.8 µM; 320,000 compounds, 1% hits; AID 2716, 2010;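 active = every valid replicate shows activation above 250% relative to neutral control wells; inactive = the rest, any valid replicate at or below 250%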;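 also: OY570 slx delta 5 strain wells were the positive control but not used for scaling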
ARFGAP1 inhibitor = inhibitors of rat ARFGAP1 GAP activity, primary screen, biochemical, fluorescence polarization, GDP tracer | ADP-ribosylation factor GTPase-activating protein 1 (Rattus norvegicus), Q62848 | Arfgap1-stimulated ARF1 GTP hydrolysis, GDP FP detection | inhibition, % at 16.5 µM | 360,000 compounds, 0.26% hits;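 active = inhibition above a per-plate limit, mean inhibition of low control wells plus 3 SD, cut at about 25% in these data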;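 also: 0% = DMSO wells with enzyme and 100% = wells lacking Arfgap1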
Target sequence (Q62848 1-136 limits assumed): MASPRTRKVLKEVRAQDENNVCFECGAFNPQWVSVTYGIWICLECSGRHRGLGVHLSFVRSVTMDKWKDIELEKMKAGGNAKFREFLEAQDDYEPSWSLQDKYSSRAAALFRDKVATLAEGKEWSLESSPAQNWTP
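System: truncated rat Arfgap1 GAP domain / Medium: HEPES-based buffer, pH 7.5 / Also added: N-terminally truncated human ARF1-GTP substrate / Incubation: enzyme reaction 120 min at 25 °C after 20 min preincubation / Measured by: FP of antibody-bound GDP Alexa 633 tracer, ex 620/em 688 nm / Replicates: singlicate, each compound tested once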
APOBEC3G inh = APOBEC3G DNA deaminase inhibitors, primary screen, biochemical, fluorescence, single-stranded DNA substrate, uHTS; DNA dC->dU-editing enzyme APOBEC-3G (Homo sapiens), Q9HC16; inhibition, % at 20 µM; 330,000 compounds, 0.28% hits; AID 493012, 2011; recombinant A3G, ssDNA deamination FAM/TAMRA fluorescence;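 active = inhibition of at least 40% at 20 µM, with no more than 30% in the related APOBEC3A deaminase screen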;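 also: plate controls were DMSO wells with A3G for no effect and wells lacking A3G enzyme for full effect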
Target sequence (Q9HC16 whole entry, looked up): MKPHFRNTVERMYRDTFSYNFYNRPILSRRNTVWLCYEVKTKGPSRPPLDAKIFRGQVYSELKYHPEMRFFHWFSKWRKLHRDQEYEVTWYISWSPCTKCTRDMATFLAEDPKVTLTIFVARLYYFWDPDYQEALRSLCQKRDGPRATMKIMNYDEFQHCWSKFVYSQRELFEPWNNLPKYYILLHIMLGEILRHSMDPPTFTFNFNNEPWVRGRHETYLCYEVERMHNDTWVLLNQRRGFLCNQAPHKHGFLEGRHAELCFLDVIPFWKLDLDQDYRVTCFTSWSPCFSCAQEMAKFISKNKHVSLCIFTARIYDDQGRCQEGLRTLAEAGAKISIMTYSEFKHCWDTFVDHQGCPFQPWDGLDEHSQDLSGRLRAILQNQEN
ASAP1 GAP inh = inhibitors of human ASAP1 ArfGAP activity, primary screen, biochemical, fluorescence polarization | AID 624377, 2012 | 360,000 compounds, 0.19% hits | Arf-GAP with SH3 domain, ANK repeat and PH domain-containing protein 1 (Homo sapiens), … | ASAP1-stimulated ARF1 GTP hydrolysis, GDP FP detection | inhibition, % at 16.5 µM; in the data active = inhibition above about 25%;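 also: 0% = vehicle with enzyme and substrate and 100% = no enzyme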
A3A deaminase = APOBEC3A ssDNA deaminase inhibitors, primary screen, selectivity assay for APOBEC3G inhibitor project, biochemical, FAM/TAMRA oligo cleavage fluorescence; DNA dC->dU-editing enzyme APOBEC-3A (Homo sapiens), P31941; recombinant A3A, FAM/TAMRA ssDNA deamination fluorescence; inhibition, % at 20 µM; 330,000 compounds, 0.41% hits;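 active = at least 40% inhibition at 20 µM here, with at most 30% in a related deaminase screen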;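 also: plate controls were A3A with DMSO for no effect and wells lacking A3A enzyme for full effect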
APOBEC3A confirm = APOBEC3A deaminase inhibitors, retest, confirmation, selectivity assay for APOBEC3G inhibitor project, biochemical, single concentration, fluorescence readout; shares compounds with A3A deaminase; recombinant A3A, ssDNA deaminase UDG fluorescence assay; inhibition, % at 20 µM; 1,400 compounds, 63% hits; AID 493151, 2011;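 active = inhibition reaching a set limit, 80% of the first screen's cutoff, at 20 µM in any replicate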;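 also: plate controls were DMSO wells with A3A for no effect and wells lacking A3A enzyme for full effect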
UDG ctr A3A = E. coli UDG inhibitors, confirmation, counter-screen for APOBEC3A inhibitor project, biochemical, single concentration, fluorescence, FAM/TAMRA oligo. shares compounds with A3A deaminase. inhibition, % at 20 µM. UDG counterscreen, FAM/TAMRA uracil oligo fluorescence. AID 504714, 2011. 1,000 tested, under 10 active; call rule not given here
* marks the source's active call; other numbers are inactive results; / = no result given. This is a sample that favours compounds with a hit; in the whole collection about 2.1% have one here.

SMILES	Statin myotox sup	Mot1-301 SUMO	ARFGAP1 inhibitor	APOBEC3G inh	ASAP1 GAP inh	A3A deaminase	APOBEC3A confirm	UDG ctr A3A
Cc1cc(Br)ccc1NC(=O)CN(C)C(=O)Cn1c(=O)cnc2ccccc21	12	2	4	15	5	66*	52*	-2
C[N+]1(CC(O)c2ccccc2)CCCCCC1 (centres undefined)	0	462	6	24	-6	69*	64*	3
O=C(COC(=O)/C=C/c1ccco1)NCc1ccco1	8	13	-3	26	5	49*	36*	1
CC(=O)N(C)C[C@H]1Oc2ncc(C#Cc3ccccc3F)cc2C(=O)N([C@H](C)CO)C[C@@H]1C	-11	/	/	/	/	/	/	/
Cc1ccc(C(=O)Nc2cc(Cl)ccc2-n2cncn2)o1	-17	-1	-2	-1	15	41*	48*	4
COc1ccc(C(CC(=O)N2CCCCC2)c2c(OC)cc(OC)c3c(-c4ccccc4)cc(=O)oc23)cc1 (centres undefined)	9	322	5	22	-4	72*	73*	4
CN(C)CCNc1ncnc2sc(-c3ccccc3)cc12	-8	-14	-13	-7	-8	-2	/	/
Cc1ccc(NC(=O)c2cc([N+](=O)[O-])ccc2N2CCOCC2)cc1S(=O)(=O)N1CCOCC1	-12	7	11	5	1	42*	2	/
C[C@H](CO)N1C[C@H](C)[C@H](CN(C)C(=O)CN2CCOCC2)Oc2ncc(C3=CCCCC3)cc2C1=O	3	/	/	/	/	/	/	/
O=Cc1cn(-c2ccccc2)nc1-c1cc2c(ccc3ccccc32)oc1=O	/	/	6	-8	11	77*	-5	6
O=C(c1ccccc1)C(CN1CCCCC1)c1ccccc1 (centres undefined)	11	/	-7	/	-2	/	/	/
Cc1noc(C)c1NC(=O)Nc1cccc2c1O[C@@H](CN(C)C(=O)NC(C)C)[C@H](C)CN([C@H](C)CO)C2=O	6	/	/	/	/	/	/	/
N=C1S/C(=C\c2ccc(-c3ccccc3C(=O)O)o2)C(=O)N1c1ccc2c(c1)OCO2	/	/	12	/	-1	/	/	/
Cc1ccc(OCC(=O)Nc2ccc(S(=O)(=O)N(C)C3CCN(C)CC3)cc2)c(C)c1	-3	1	3	16	10	43*	55*	-3
COc1ccc(CNC(=O)C[C@H]2CC[C@@H]3[C@@H](COc4ccc(NC(C)=O)cc4C(=O)N3C)O2)cc1	-3	/	/	/	/	/	/	/
O=C(COC(=O)c1ccccc1Nc1cccc(C(F)(F)F)c1)NCc1ccco1	/	217	-6	23	6	42*	23*	-2
CCOc1cc(/C=C(\C#N)C(=O)NCC2CCCO2)ccc1OCC(N)=O (centres undefined)	14	-6	-6	13	-7	51*	43*	-2
O=C(C[C@H]1CC[C@H](NC(=O)CC2CC2)[C@@H](CO)O1)NCc1ccc(-c2ccccc2)cc1	6	/	/	/	/	/	/	/
COc1ccc2c(c1)N(C)/C(=C/c1cccc[n+]1C)S2	-81	69	-6	21	-4	57*	88*	-3
CCCNC(=O)N1C[C@@H](C)[C@H](OC)CN(C)C(=O)c2ccc(NC(=O)CCC)cc2OC[C@@H]1C	-1	/	/	/	/	/	/	/
COC(=O)NC(=S)Nc1ccc(Oc2ccc(Cl)cc2)c(Cl)c1	-19	3	7	-2	-10	-1	/	/
Cc1cc(C)cc(N(C(=O)c2csnn2)C(C(=O)NC(C)(C)C)c2cccs2)c1 (centres undefined)	38	29	3	-4	-12	68*	-4	1
CN1C[C@@H]2[C@H](c3ccccc31)[C@H](CO)N2C(=O)c1ccccn1	18	/	/	/	/	/	/	/
CNC(=O)CN(CCc1ccccc1)S(=O)(=O)c1ccc(OC)cc1	16	-17	-10	1	-4	45*	25	/
COc1cccc(/C=N/n2c(-c3cccs3)n[nH]c2=S)c1	0	7	-5	24	-5	-4	/	/
SMILES	Statin myotox sup	Mot1-301 SUMO	ARFGAP1 inhibitor	APOBEC3G inh	ASAP1 GAP inh	A3A deaminase	APOBEC3A confirm	UDG ctr A3A
C[C@@H]1CN([C@@H](C)CO)C(=O)c2cccc(NS(=O)(=O)c3cn(C)cn3)c2O[C@@H]1CN(C)C(=O)Nc1ccc2c(c1)OCO2	38	/	/	/	/	/	/	/
CN(CCc1ccccn1)c1ncnc2[nH]ncc12	-8	-5	1	-4	-11	-2	/	/
COc1ccc(S(=O)(=O)N2CCN(Cc3ccc4c(c3)OCO4)CC2)cc1	19	28	-5	1	2	2	/	/
CCCNC(=O)N[C@@H]1CC[C@H](CCNS(=O)(=O)c2cccc(F)c2)O[C@H]1CO	12	/	/	/	/	/	/	/
COCC(=O)Nc1ccc2c(c1)[C@@H]1C[C@@H](CC(=O)NCCc3ccccc3)O[C@@H](CO)[C@@H]1O2	-6	/	/	/	/	/	/	/
Cc1ccccc1COc1ccc(-c2nnn(CC(=O)O)n2)cc1	1	6	6	-1	-8	40*	23	2
Cn1c(N)c(C(=O)COC(=O)c2cc(S(=O)(=O)N3CCCCC3)ccc2Cl)c(=O)n(C)c1=O	/	-5	-5	-1	0	14	/	/
N#Cc1ccccc1S(=O)(=O)N1CCN(C(=O)c2cc3c(s2)CCC3)CC1	-1	/	-12	14	6	51*	36*	1
CC(CNS(=O)(=O)c1ccccc1)Sc1nncn1C (centres undefined)	/	64	11	-1	-7	-11	/	/
O=C(NC1CCCc2ccccc21)c1cc(Cl)ccn1 (centres undefined)	2	63	-2	12	-15	62*	30	/
CS(=O)(=O)N1[C@@H]2Cn3c(cccc3=O)[C@H]1[C@@H](C(=O)NCc1ccccc1)[C@@H]2CO	6	/	/	/	/	/	/	/
C[C@H]1CN([C@@H](C)CO)S(=O)(=O)c2ccc(C#CC3(O)CCCC3)cc2O[C@H]1CN(C)C(=O)Cc1ccncc1	-3	/	/	/	/	/	/	/
CN(C)CCCNc1c2ccccc2nc2ccccc12	18	-15	10	21	-3	54*	54*	4
